Results as given in ChEMBL document CHEMBL4024784, “Structure-Based Design, Synthesis, and In Vivo Antinociceptive Effects of Selective A1 Adenosine Receptor Agonists” (J Med Chem, 2018).
Activity calls are given as the source filed them. The rule behind the calls is not given here.

Experiments:
Adenosine receptor A2a = Adenosine receptor A2a (Homo sapiens, UniProt P29274); assay: Displacement of [3H]NECA from recombinant human adenosine A2A receptor expressed in CHO cell membranes after 3 hrs
Summary of the method: (§1)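 Competition binding on CHO membranes stably expressing the human subtype (two-step 1,000 x g then 100,000 x g centrifugation, stored -80°C). Radioligands: 1 nM [3H]CCPA (A1), 10 nM [3H]NECA (A2A), 1 nM [3H]HEMADO (A3). Nonspecific binding: 1 mM theophylline (A1) or 100 µM R-PIA (A2A, A3). Ki from competition curves; geometric means with 95% CI, duplicates, n ≥ 3.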

Adenosine receptor A1 [1] = molecular target: T1, Adenosine receptor A1 (Homo sapiens, UniProt P30542); assay: Displacement of [3H]CCPA from recombinant human adenosine A1 receptor expressed in CHO cell membranes after 3 hrs; summary of the method: as §1
T1 sequence (P30542 whole entry): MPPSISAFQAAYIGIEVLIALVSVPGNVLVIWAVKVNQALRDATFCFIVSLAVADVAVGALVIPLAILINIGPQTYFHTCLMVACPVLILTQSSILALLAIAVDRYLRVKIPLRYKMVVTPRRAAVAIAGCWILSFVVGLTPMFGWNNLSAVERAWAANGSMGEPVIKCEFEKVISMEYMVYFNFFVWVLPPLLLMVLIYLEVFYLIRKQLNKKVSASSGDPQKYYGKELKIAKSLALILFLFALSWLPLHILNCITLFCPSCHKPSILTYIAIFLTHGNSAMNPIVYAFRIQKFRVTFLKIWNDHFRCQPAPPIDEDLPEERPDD

Adenosine receptor A2b = molecular target: T2, Adenosine receptor A2b (Homo sapiens, UniProt P29275); assay: Agonist activity at recombinant human adenosine A2B receptor expressed in CHO cell membranes assessed as stimulation of adenylyl cyclase activity in presence of […]; type: functional, cell-based
T2 sequence (P29275 whole entry): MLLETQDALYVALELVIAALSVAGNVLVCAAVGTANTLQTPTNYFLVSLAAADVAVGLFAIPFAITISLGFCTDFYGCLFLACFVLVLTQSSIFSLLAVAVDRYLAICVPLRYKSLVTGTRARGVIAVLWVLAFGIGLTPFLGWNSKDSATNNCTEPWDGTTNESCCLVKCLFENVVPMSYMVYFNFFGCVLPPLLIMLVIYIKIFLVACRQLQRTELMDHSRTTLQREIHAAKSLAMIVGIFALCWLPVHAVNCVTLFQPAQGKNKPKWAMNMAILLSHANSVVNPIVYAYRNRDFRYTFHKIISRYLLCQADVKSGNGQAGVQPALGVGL
Summary of the method: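 A2B potency from stimulation of adenylyl cyclase in crude CHO membranes (single high-speed centrifugation, resuspended in 50 mM Tris/HCl pH 7.4, used immediately); EC50 derived. Where only partial agonism was seen, efficacy was compared to 100 µM NECA as full agonist. Geometric means, 95% CI, duplicates, n ≥ 3.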

Adenosine receptor A3 [2] = molecular target: T3, Adenosine receptor A3 (Homo sapiens, UniProt P0DMS8); assay: Displacement of [3H]HEMADO from recombinant human adenosine A3 receptor expressed in CHO cell membranes after 3 hrs; summary of the method: as §1
T3 sequence (P0DMS8 whole entry): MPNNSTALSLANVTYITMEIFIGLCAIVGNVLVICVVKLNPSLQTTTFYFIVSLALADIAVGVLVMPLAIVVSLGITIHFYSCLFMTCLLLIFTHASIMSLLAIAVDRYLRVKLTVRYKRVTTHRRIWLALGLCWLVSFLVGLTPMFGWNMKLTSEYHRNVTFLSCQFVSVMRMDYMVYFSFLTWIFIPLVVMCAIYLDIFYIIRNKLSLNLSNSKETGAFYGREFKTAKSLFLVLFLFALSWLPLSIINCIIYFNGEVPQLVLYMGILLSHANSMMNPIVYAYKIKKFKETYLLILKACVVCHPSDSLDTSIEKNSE

Homo sapiens = organism: Homo sapiens; assay: Selectivity ratio of Ki for recombinant human adenosine A2A receptor to Ki for recombinant human adenosine A1 receptor
Summary of the method: (§2)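 Ratios computed from Ki values obtained by competition binding in human receptor-transfected CHO membranes: [3H]CCPA 1 nM (A1), [3H]NECA 10 nM (A2A), [3H]HEMADO 1 nM (A3).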

[3] = molecular target: Adenosine receptors; A1 & A3 (Homo sapiens) (UniProt P30542+P0DMS8); assay: Selectivity ratio of Ki for recombinant human adenosine A3 receptor to Ki for recombinant human adenosine A1 receptor; summary of the method: as §2
Mus musculus [4] = assay: Antinociceptive activity in ip dosed C57BL/6 mouse assessed as reduction in prolonged phase of tonic pain administered 10 mins prior to formalin challenge measured after 60 mins; type: functional, organism-based
Summary of the method: (§3)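 Adult male C57BL/6 mice (25-30 g), acclimatized 30 min in test chamber. Compound or vehicle (10% DMSO in 0.9% NaCl) given i.p. 10 min before 30 µL 1.25% formalin s.c. into dorsal hind paw; DPCPX 1 mg/kg i.p. where co-given. Blinded observers recorded paw lifting/licking time every 5 min for 60 min; early phase 0-7 min, late phase 15-60 min. 8-10 mice/group, mean ± SEM.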

Adenosine receptor A1 [5] = molecular target: T1, Adenosine receptor A1; assay: Agonist activity at recombinant human adenosine A1 receptor expressed in CHO cell membranes assessed as inhibition of forskolin-stimulated adenylyl cyclase activity in presence of […]
[6] = molecular target: T4, Adenosine receptor A1 (Homo sapiens) (UniProt P30542); assay: Agonist activity at recombinant human adenosine A1 receptor expressed in CHO cell membranes assessed as inhibition of forskolin-stimulated adenylyl cyclase activity in presence of […] relative to CCPA
T4 sequence (whole entry): T1 sequence (P30542 whole entry)

Adenosine receptor A3 [7] = molecular target: T3, Adenosine receptor A3; assay: Antagonist activity at recombinant human adenosine A3 receptor expressed in CHO cell membranes assessed as inhibition of forskolin-stimulated adenylyl cyclase in presence of […]; type: functional, cell-based
Summary of the method: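 hA3-CHO membranes (one high-speed spin, 50 mM Tris/HCl pH 7.4, used fresh) tested for reversal of NECA-induced inhibition of forskolin-stimulated adenylyl cyclase. NECA served as reference agonist. Points in duplicate, at least 3 independent experiments.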

Mus musculus [8] = assay: Antinociceptive activity in C57BL/6 mouse assessed as reduction in early phase of tonic pain at 2 mg/kg, ip administered 10 mins prior to formalin challenge measured after 7 mins; type: functional, organism-based; summary of the method: as §3
Mus musculus [9] = assay: Antinociceptive activity in C57BL/6 mouse assessed as reduction in prolonged phase of tonic pain at 4 mg/kg, ip administered 10 mins prior to formalin challenge measured after 60 mins; type: functional, organism-based; summary of the method: as §3
Mus musculus [10] = assay: Antinociceptive activity in C57BL/6 mouse assessed as reduction in early phase of tonic pain at 4 mg/kg, ip administered 10 mins prior to formalin challenge measured after 7 mins; type: functional, organism-based; summary of the method: as §3
Mus musculus [11] = assay: Antinociceptive activity in C57BL/6 mouse assessed as reduction in prolonged phase of tonic pain at 4 mg/kg, ip administered 10 mins prior to formalin challenge measured after 60 mins in presence of A1AR antagonist DPCPX; type: functional, organism-based; summary of the method: as §3
Mus musculus [12] = assay: Antinociceptive activity in C57BL/6 mouse assessed as reduction in early phase of tonic pain at 4 mg/kg, ip administered 10 mins prior to formalin challenge measured after 7 mins in presence of A1AR antagonist DPCPX; type: functional, organism-based; summary of the method: as §3
Mus musculus [13] = assay: Antinociceptive activity in C57BL/6 mouse assessed as reduction in prolonged phase of tonic pain at 2 mg/kg, ip administered 10 mins prior to formalin challenge measured after 60 mins in presence of A1AR antagonist DPCPX; type: functional, organism-based; summary of the method: as §3

Chain of Adenosine receptor A2a (P29274 whole entry): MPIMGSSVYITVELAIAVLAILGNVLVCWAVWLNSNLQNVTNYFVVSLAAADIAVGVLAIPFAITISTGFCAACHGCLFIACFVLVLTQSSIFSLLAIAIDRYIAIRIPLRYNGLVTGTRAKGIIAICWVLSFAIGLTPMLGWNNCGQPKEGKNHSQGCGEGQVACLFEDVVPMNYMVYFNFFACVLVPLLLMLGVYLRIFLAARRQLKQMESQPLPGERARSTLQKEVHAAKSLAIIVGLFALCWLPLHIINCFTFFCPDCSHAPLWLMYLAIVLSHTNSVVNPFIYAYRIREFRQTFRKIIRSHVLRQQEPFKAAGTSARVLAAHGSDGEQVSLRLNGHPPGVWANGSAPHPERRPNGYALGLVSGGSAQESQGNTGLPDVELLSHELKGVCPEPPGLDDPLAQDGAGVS

Compound	Ki (Adenosine receptor A2a)	Ki (Adenosine receptor A1 [1])	EC50 (Adenosine receptor A2b)	Ki (Adenosine receptor A3 [2])	Ratio Ki (Homo sapiens)	Ratio Ki [3]	Activity (Mus musculus [4])	EC50 (Adenosine receptor A1 [5])	Efficacy [6]	IC50 (Adenosine receptor A3 [7])	Activity (Mus musculus [8])	Activity (Mus musculus [9])	Activity (Mus musculus [10])	Activity (Mus musculus [11])	Activity (Mus musculus [12])	Activity (Mus musculus [13])
Cc1cc(C)n(C[C@H]2O[C@@H](n3cnc4c(NC5CC6CCC5C6)nc(Cl)nc43)[C@H](O)[C@@H]2O)n1 (mixture of isomers)	9430 nM	4.35 nM	> 30000 nM	1450 nM	2170	333	Dose-dependent effect	134 nM	> 90%	–	–	–	–	–	–	–
Cc1cc(C)n(C[C@H]2O[C@@H](n3cnc4c(Nc5ccc(Cl)cc5F)ncnc43)[C@H](O)[C@@H]2O)n1	6830 nM	158 nM	> 60000 nM	2730 nM	43	17	–	–	–	–	–	–	–	–	–	–
Cc1cc(C)n(C[C@H]2O[C@@H](n3cnc4c(NC5CCCC5)ncnc43)[C@H](O)[C@@H]2O)n1	14500 nM	115 nM	> 60000 nM	5640 nM	126	49	–	–	–	–	–	–	–	–	–	–
Cc1cc(C)n(C[C@H]2O[C@@H](n3cnc4c(N[C@@H]5CCOC5)nc(Cl)nc43)[C@H](O)[C@@H]2O)n1	11900 nM	438 nM	> 60000 nM	996 nM	27	2.3	–	–	–	–	–	–	–	–	–	–
Cc1cc(C)n(C[C@H]2O[C@@H](n3cnc4c(NC5CC6CCC5C6)ncnc43)[C@H](O)[C@@H]2O)n1 (mixture of isomers)	19600 nM	25.6 nM	> 30000 nM	5450 nM	765	213	–	–	–	–	–	–	–	–	–	–
O[C@@H]1[C@H](O)[C@@H](CCl)O[C@H]1n1cnc2c(Nc3ccc(Cl)cc3F)nc(Cl)nc21	1960 nM	11.2 nM	> 60000 nM	232 nM	175	21	–	–	–	–	–	–	–	–	–	–
O[C@@H]1[C@H](O)[C@@H](CCl)O[C@H]1n1cnc2c(Nc3ccc(Cl)cc3F)ncnc21	1360 nM	1.87 nM	3740 nM	136 nM	727	73	–	56 nM	> 90%	4140 nM	–	–	–	–	–	–
Cc1cc(C)n(C[C@H]2O[C@@H](n3cnc4c(NC5CCCC5)nc(Cl)nc43)[C@H](O)[C@@H]2O)n1	10200 nM	18.6 nM	> 30000 nM	343 nM	548	18	–	541 nM	> 90%	1910 nM	–	–	–	–	–	–
Cc1cc(C)n(C[C@H]2O[C@@H](n3cnc4c(Nc5ccc(Cl)cc5F)nc(Cl)nc43)[C@H](O)[C@@H]2O)n1	> 100000 nM	139 nM	> 60000 nM	139 nM	> 719	1	–	5570 nM	> 90%	701 nM	–	–	–	–	–	–
O[C@@H]1[C@H](O)[C@@H](CCl)O[C@H]1n1cnc2c(N[C@@H]3CCOC3)ncnc21	10400 nM	1.89 nM	12800 nM	1200 nM	5500	635	–	140 nM	> 90%	–	Active	Active	Active	inactive	inactive	–
Cc1cc(C)n(C[C@H]2O[C@@H](n3cnc4c(N[C@@H]5CCOC5)ncnc43)[C@H](O)[C@@H]2O)n1	28600 nM	491 nM	> 60000 nM	5280 nM	58	11	–	–	–	–	–	–	–	–	–	–
O[C@@H]1[C@H](O)[C@@H](CCl)O[C@H]1n1cnc2c(N[C@@H]3CCOC3)nc(Cl)nc21	8680 nM	3.5 nM	20000 nM	1100 nM	2480	314	Dose-dependent effect	54.2 nM	> 90%	–	–	–	–	–	–	inactive
